In ChEMBL document CHEMBL4028916, “A Dipolar Cycloaddition Reaction To Access 6-Methyl-4,5,6,7-tetrahydro-1H-[1,2,3]triazolo[4,5-c]pyridines Enables the Discovery Synthesis and Preclinical Profiling of a P2X7 Antagonist Clinical Candidate” (J Med Chem, 2018):
One block for each compound: values may come before it.

Tests used:
[1] = Clearance in Sprague-Dawley rat at 0.5 mg/kg, iv or […], po by LC-MS/MS method; format: ADME, organism-based; details: in vivo
[2] = Volume of distribution at steady state in cynomolgus monkey at 0.125 mg/kg, iv or 0.625 mg/kg, po by LC-MS/MS method; format: ADME, organism-based, Macaca fascicularis; details: in vivo, read-out: Vdss
[3] = Apparent permeability across apical to basolateral side in human Caco2 cells; format: ADME, cell-based; details: Caco-2
Procedure, shortened: (§1)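 Caco-2 bidirectional permeability, reported as Papp B-A/A-B (×10⁻⁶ cm/s).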

[4] = Cmax in Beagle dog at 0.125 mg/kg, iv or 0.625 mg/kg, po by LC-MS/MS method; format: ADME, organism-based, Canis lupus familiaris; details: in vivo
[5] = Clearance in Beagle dog at 0.125 mg/kg, iv or 0.625 mg/kg, po by LC-MS/MS method; format: ADME, organism-based, Canis lupus familiaris; details: in vivo
[6] = Cmax in dog at 300 mg/kg, po for 5 days; format: ADME, organism-based, Canis lupus familiaris; set-up: dose 300 mg/kg, route oral; details: in vivo
[7] = AUC (24 hrs) in cynomolgus monkey at 0.125 mg/kg, iv or 0.625 mg/kg, po by LC-MS/MS method; format: ADME, organism-based, Macaca fascicularis; details: in vivo
[8] = Volume of distribution at steady state in Beagle dog at 0.125 mg/kg, iv or 0.625 mg/kg, po by LC-MS/MS method; format: ADME, organism-based, Canis lupus familiaris; details: in vivo, read-out: Vdss
[9] = Drug uptake in Sprague-Dawley rat plasma administered at 10 mg/kg, po measured after 6.0 hrs; format: ADME, organism-based
Procedure, shortened: (§2)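 Male Sprague Dawley rats (300–400 g) given 10 mg/kg p.o. One compound was dosed as a 0.5% HPMC suspension and the other as a 20% HP-β-cyclodextrin solution. Two animals per time point were killed with CO2 at 0.5, 2 and 6 h, and plasma and brain drug levels were taken. Data are mean ± SEM (n=2).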

[10] = Drug uptake in Sprague-Dawley rat brain administered at 10 mg/kg, po measured after 2.0 hrs; format: ADME, organism-based; procedure, shortened: as §2
[11] = AUC (24 hrs) in Beagle dog at 0.125 mg/kg, iv or 0.625 mg/kg, po by LC-MS/MS method; format: ADME, organism-based, Canis lupus familiaris; details: in vivo
[12] = Cmax in cynomolgus monkey at 0.125 mg/kg, iv or 0.625 mg/kg, po by LC-MS/MS method; format: ADME, organism-based, Macaca fascicularis; details: in vivo
[13] = AUC in dog at 300 mg/kg, po for 5 days; format: ADME, organism-based, Canis lupus familiaris; details: in vivo
[14] = Apparent permeability across basolateral to apical side in human Caco2 cells; format: ADME, cell-based; details: Caco-2; procedure, shortened: as §1
[15] = Cmax in Sprague-Dawley rat at 0.5 mg/kg, iv or […], po by LC-MS/MS method; format: ADME, organism-based; details: in vivo
[16] = Drug uptake in Sprague-Dawley rat plasma administered at 10 mg/kg, po measured after 2.0 hrs; format: ADME, organism-based; procedure, shortened: as §2
[17] = Half life in Sprague-Dawley rat at 0.5 mg/kg, iv by LC-MS/MS method; format: ADME, organism-based; details: in vivo
Procedure, shortened: (§3)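 Single-dose PK in male Sprague-Dawley rats, beagle dogs or cynomolgus monkeys, given i.v. and p.o. as a solution in 50% PEG400/50% water or 20% HP-β-CD. Plasma measured by LC–MS/MS; parameters from noncompartmental analysis.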

[18] = AUC in rat dosed at 250 mg/kg, po for 4 days; format: ADME, organism-based; details: in vivo
[19] = Cmax in rat at 250 mg/kg, po for 4 days; format: ADME, organism-based; set-up: dose 250 mg/kg, route oral; details: in vivo
[20] = Drug uptake in Sprague-Dawley rat plasma administered at 10 mg/kg, po measured after 0.5 hrs; format: ADME, organism-based; procedure, shortened: as §2
[21] = Volume of distribution at steady state in Sprague-Dawley rat at 0.5 mg/kg, iv or […], po by LC-MS/MS method; format: ADME, organism-based; details: in vivo, read-out: Vdss
[22] = Drug uptake in Sprague-Dawley rat brain administered at 10 mg/kg, po measured after 0.5 hrs; format: ADME, organism-based; procedure, shortened: as §2
[23] = Oral bioavailability in Beagle dog at 0.625 mg/kg by LC-MS/MS method; format: ADME, organism-based, Canis lupus familiaris; details: in vivo; procedure, shortened: as §3
[24] = Partition coefficient, log D of the compound at pH 7.4; format: physicochemical; details: octanol/water
[25] = AUC (24 hrs) in Sprague-Dawley rat at 0.5 mg/kg, iv or […], po by LC-MS/MS method; format: ADME, organism-based; details: in vivo
[26] = Oral bioavailability in cynomolgus monkey at 0.625 mg/kg by LC-MS/MS method; format: ADME, organism-based, Macaca fascicularis; details: in vivo; procedure, shortened: as §3
[27] = Drug uptake in Sprague-Dawley rat brain administered at 10 mg/kg, po measured after 6.0 hrs; format: ADME, organism-based; procedure, shortened: as §2
[28] = Oral bioavailability in Sprague-Dawley rat at […] by LC-MS/MS method; format: ADME, organism-based; details: in vivo
[29] = Half life in Beagle dog at 0.125 mg/kg, iv by LC-MS/MS method; format: ADME, organism-based, Canis lupus familiaris; details: in vivo
[30] = Half life in cynomolgus monkey at 0.125 mg/kg, iv by LC-MS/MS method; format: ADME, organism-based, Macaca fascicularis; details: in vivo; procedure, shortened: as §3
[31] = Clearance in cynomolgus monkey at 0.125 mg/kg, iv or 0.625 mg/kg, po by LC-MS/MS method; format: ADME, organism-based, Macaca fascicularis; details: in vivo
[32] = Half life in cynomolgus monkey at 0.5 mg/kg, iv by LC-MS/MS method; format: ADME, organism-based, Macaca fascicularis; details: in vivo; procedure, shortened: as §3
[33] = Cmax in Beagle dog at […], iv or 1.25 mg/kg, po by LC-MS/MS method; format: ADME, organism-based, Canis lupus familiaris; details: in vivo
[34] = Oral bioavailability in cynomolgus monkey at […] by LC-MS/MS method; format: ADME, organism-based, Macaca fascicularis; details: in vivo
[35] = Volume of distribution at steady state in Sprague-Dawley rat at 1 mg/kg, iv or 5 mg/kg, po by LC-MS/MS method; format: ADME, organism-based; details: in vivo, read-out: Vdss
[36] = AUC in rat at 125 mg/kg, po for 5 days; format: ADME, organism-based; details: in vivo
[37] = Clearance in Sprague-Dawley rat at 1 mg/kg, iv or 5 mg/kg, po by LC-MS/MS method; format: ADME, organism-based; details: in vivo
[38] = AUC (24 hrs) in cynomolgus monkey at 0.5 mg/kg, iv or […], po by LC-MS/MS method; format: ADME, organism-based, Macaca fascicularis; details: in vivo
[39] = Cmax in cynomolgus monkey at 0.5 mg/kg, iv or […], po by LC-MS/MS method; format: ADME, organism-based, Macaca fascicularis; details: in vivo
[40] = Clearance in cynomolgus monkey at 0.5 mg/kg, iv or […], po by LC-MS/MS method; format: ADME, organism-based, Macaca fascicularis; details: in vivo
[41] = Half life in Sprague-Dawley rat at 1 mg/kg, iv by LC-MS/MS method; format: ADME, organism-based; details: in vivo; procedure, shortened: as §3
Plasma = assay: Plasma concentration in dog; format: ADME, Canis lupus familiaris
[42] = AUC (24 hrs) in Beagle dog at […], iv or 1.25 mg/kg, po by LC-MS/MS method; format: ADME, organism-based, Canis lupus familiaris; details: in vivo
[43] = Cmax in dog at 10 mg/kg, po for 5 days; format: ADME, organism-based, Canis lupus familiaris; set-up: dose 10 mg/kg, route oral; details: in vivo
[44] = Clearance in Beagle dog at […], iv or 1.25 mg/kg, po by LC-MS/MS method; format: ADME, organism-based, Canis lupus familiaris; details: in vivo
[45] = Cmax in rat at 125 mg/kg, po for 5 days; format: ADME, organism-based; set-up: dose 125 mg/kg, route oral; details: in vivo
[46] = Oral bioavailability in Sprague-Dawley rat at 5 mg/kg by LC-MS/MS method; format: ADME, organism-based; details: in vivo; procedure, shortened: as §3
[47] = Cmax in Sprague-Dawley rat at 1 mg/kg, iv or 5 mg/kg, po by LC-MS/MS method; format: ADME, organism-based; details: in vivo
[48] = Plasma concentration in guinea pig; format: ADME, Cavia porcellus
[49] = Volume of distribution at steady state in Beagle dog at […], iv or 1.25 mg/kg, po by LC-MS/MS method; format: ADME, organism-based, Canis lupus familiaris; details: in vivo, read-out: Vdss
[50] = AUC (24 hrs) in Sprague-Dawley rat at 1 mg/kg, iv or 5 mg/kg, po by LC-MS/MS method; format: ADME, organism-based; details: in vivo
[51] = Half life in Beagle dog at […], iv by LC-MS/MS method; format: ADME, organism-based, Canis lupus familiaris; details: in vivo
Cavia porcellus = species: Cavia porcellus; assay: Toxicity in guinea pig; details: in vivo
[52] = Volume of distribution at steady state in cynomolgus monkey at 0.5 mg/kg, iv or […], po by LC-MS/MS method; format: ADME, organism-based, Macaca fascicularis; details: in vivo, read-out: Vdss
[53] = Oral bioavailability in Beagle dog at 1.25 mg/kg by LC-MS/MS method; format: ADME, organism-based, Canis lupus familiaris; details: in vivo; procedure, shortened: as §3
[54] = AUC in dog at 10 mg/kg, po for 5 days; format: ADME, organism-based, Canis lupus familiaris; details: in vivo
Canis familiaris = species: Canis familiaris; assay: Toxicity in dog; set-up: species or system Canis lupus familiaris; details: in vivo

clearance [1]: 12 mL/min/kg
Vd [2]: 1.7 L/kg
Papp A→B [3]: 49 ×10⁻⁶ cm/s
Cmax [4]: 305 ng/mL
clearance [5]: 3.8 mL/min/kg
Cmax [6]: 5330 ng/mL
AUC at 24 h [7]: 122 ng·h/mL
Vd [8]: 2.6 L/kg
concentration at 6 h [9]: 1050 ng/mL
concentration at 2 h [10]: 2390 ng/mL
AUC at 24 h [11]: 3040 ng·h/mL
Cmax [12]: 36 ng/mL
AUC at 120 h [13]: 78400 ng·h/mL
Papp B→A [14]: 73 ×10⁻⁶ cm/s
Cmax [15]: 541 ng/mL
concentration at 2 h [16]: 1880 ng/mL
half-life [17]: 150 min
AUC at 96 h [18]: 108 µg·h/mL
Cmax [19]: 9260 ng/mL
concentration at 0.5 h [20]: 855 ng/mL
Vd [21]: 2.5 L/kg
concentration at 0.5 h [22]: 1060 ng/mL
bioavailability [23]: 123%
logD [24]: 2.23
AUC at 24 h [25]: 3190 ng·h/mL
bioavailability [26]: 30%
concentration at 6 h [27]: 1620 ng/mL
bioavailability [28]: 90%
half-life [29]: 528 min
half-life [30]: 54 min
clearance [31]: 26 mL/min/kg
SMILES: C[C@H]1Cc2c(nnn2-c2ncc(F)cn2)CN1C(=O)c1cccc(C(F)(F)F)c1F

half-life [32]: 360 min
Cmax [33]: 1120 ng/mL
bioavailability [34]: 97%
Papp A→B [3]: 35 ×10⁻⁶ cm/s
Vd [35]: 1.7 L/kg
AUC at 120 h [36]: 291 µg·h/mL
clearance [37]: 3.7 mL/min/kg
AUC at 24 h [38]: 16300 ng·h/mL
Cmax [39]: 1860 ng/mL
clearance [40]: 2.6 mL/min/kg
concentration at 6 h [9]: 2440 ng/mL
half-life [41]: 336 min
concentration at 2 h [10]: 2910 ng/mL
Cp (Plasma): 2820 ng/mL
AUC at 24 h [42]: 23300 ng·h/mL
Cmax [43]: 10700 ng/mL
clearance [44]: 0.8 mL/min/kg
Papp B→A [14]: 45 ×10⁻⁶ cm/s
Cmax [45]: 26000 ng/mL
bioavailability [46]: 81%
Cmax [47]: 1750 ng/mL
concentration at 2 h [16]: 3430 ng/mL
Cp [48]: 4095 ng/mL
Vd [49]: 1.4 L/kg
concentration at 0.5 h [20]: 3190 ng/mL
AUC at 24 h [50]: 17500 ng·h/mL
half-life [51]: 1270 min
concentration at 0.5 h [22]: 3040 ng/mL
logD [24]: 1.65
Vd [52]: 1.3 L/kg
concentration at 6 h [27]: 1990 ng/mL
bioavailability [53]: 98%
AUC at 120 h [54]: 167 µg·h/mL
SMILES: C[C@H]1Cc2c(nnn2-c2ncc(F)cn2)CN1C(=O)c1ccnc(C(F)(F)F)c1F [ZANVIPIXANT]
NOAEL (Cavia porcellus): 1850 ng/mL
NOAEL (Canis familiaris): 1280 ng/mL
